Hits are enriched below; roughly 2.7% of the tested compounds scored in any of these assays.
HIV Env fusion: HIV envelope-mediated fusion inhibition. HeLa-JRFL Env/CEM21 cell fusion, luciferase. inhibition, % at 12.3 µM. 360,000 compounds, 1.1% hits;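 active means mean replicate inhibition score of at least 50 and every replicate individually at or above 50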;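 further: 0% = plate neutral controls and 100% = maraviroc near 300 nM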
CFTR F508del cor: correctors of CFTR F508del function in bronchial epithelial cells; CFBE cells, YFP halide quenching; stimulated with forskolin plus potentiator P3; % fluorescence drop versus neutral controls; activity (quench increase), % at 7.58 µM; 350,000 compounds, 0.36% hits; AID 720511;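 active means mean added fluorescence quench of at least 8% versus neutral control, with both replicates also reaching 8%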;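 further: cells transiently co-express mutant CFTR-F508del with the halide-sensitive YFP; corrector assay measuring rescue of mutant channel to the surface after 24 h compound exposure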
S100A4 inh HTS: inhibitors of human S100A4 binding to myosin IIA peptide. inhibition, % at 10.7 µM. S100A4/TAMRA-MyoIIA peptide fluorescence polarization. P26447. 360,000 compounds, 0.14% hits;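 active means mean inhibition of at least 70% across replicates, with every replicate also reaching that level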
Target sequence (P26447 whole entry, looked up): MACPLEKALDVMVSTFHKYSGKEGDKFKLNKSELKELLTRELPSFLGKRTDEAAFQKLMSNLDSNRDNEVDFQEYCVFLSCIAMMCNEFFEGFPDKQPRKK
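Test system: S100A4 monomer protein. Medium: HEPES buffer with Ca2+, pH 7.2. Reagent: fluorescent myosin IIA peptide, 5 nM. Compound dosing: single-point compound testing. Timing: 5 min between mix addition and reading. Benchmarks: DMSO neutral and TFP positive wells.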
FGF22 binding: shifts melting point of recombinant human FGF22. Q9HCT0. recombinant FGF22 thermal shift, SYPRO orange fluorescence; percent of sucrose octasulfate shift, DMSO zero. activity (Tm shift, normalised), % at 9.99 µM. 340,000 compounds, 1.5% hits;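 active means mean Tm shift, scaled 0 neutral to 100 positive control, at about 1.3% or above, every replicate too, limit read from the data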
E-sel inducer: induces E-selectin expression in human endothelial cells; P16581; HUVEC E-selectin immunofluorescence imaging; normalized: neutral wells 0, TNF-alpha wells 100; activation, % at 7.58 µM; 260,000 compounds, 0.37% hits; AID 686992;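 active means mean E-selectin-positive cell signal at least 10% of the positive control, reached in at least 60% of replicates, without over 20% cell loss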
Target sequence (P16581 whole entry, looked up): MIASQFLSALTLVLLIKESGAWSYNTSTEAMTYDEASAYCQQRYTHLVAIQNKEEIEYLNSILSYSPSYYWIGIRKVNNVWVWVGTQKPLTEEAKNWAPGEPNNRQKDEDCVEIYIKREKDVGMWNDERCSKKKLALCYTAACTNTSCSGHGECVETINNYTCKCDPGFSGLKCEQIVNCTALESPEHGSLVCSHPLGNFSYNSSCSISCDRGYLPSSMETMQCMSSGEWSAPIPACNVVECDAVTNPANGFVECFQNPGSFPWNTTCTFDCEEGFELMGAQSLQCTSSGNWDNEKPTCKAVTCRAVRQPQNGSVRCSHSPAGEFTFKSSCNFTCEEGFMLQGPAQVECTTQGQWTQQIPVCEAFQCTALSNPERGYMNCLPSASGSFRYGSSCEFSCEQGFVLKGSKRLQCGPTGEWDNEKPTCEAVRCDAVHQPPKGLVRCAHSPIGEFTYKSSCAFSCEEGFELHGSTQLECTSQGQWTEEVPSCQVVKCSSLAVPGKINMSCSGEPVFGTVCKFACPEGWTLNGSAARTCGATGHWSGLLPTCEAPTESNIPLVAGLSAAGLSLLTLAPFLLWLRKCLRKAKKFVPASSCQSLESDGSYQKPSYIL
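Test system – human umbilical vein endothelial cells (HUVEC), E-selectin induction · Input – 3,000 HUVEC seeded per well · Buffer or medium – EGM-2, gelatin · Compound dosing – single-point compound dose · Detection – immunofluorescence imaging · Measure – percent E-selectin-positive cells · Controls – TNF-alpha high, DMSO low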
Active calls of the source: *; / = no result shown; [ ] = dose if it differs, or a comment.

SMILES | HIV Env fusion | CFTR F508del cor | S100A4 inh HTS | FGF22 binding | E-sel inducer
Cc1noc(C)c1S(=O)(=O)N(C)C[C@H]1OCCCC[C@H](C)Oc2ccc(NS(=O)(=O)c3ccccc3)cc2C(=O)N([C@@H](C)CO)C[C@@H]1C | 3.9[16.7 µM] | 6.1 | 37.3 | -0.7 | /
COc1ccc(C2N(C(=O)c3ccccc3)CCN2C(=O)c2ccccc2)cc1 | -17.7 | / | / | / | /
O=C(Nc1ccc(F)cc1)C1CC(=O)N(Cc2ccco2)C1 (configuration not stated) | -1.3 | -1.5 | -10.1 | -0.2 | /
CCCC#Cc1cnc2c(c1)C(=O)N([C@@H](C)CO)C[C@@H](C)[C@@H](CN(C)C(=O)Nc1cc(F)ccc1F)O2 | 15.4[16.7 µM] | -1.5 | 2.5 | -0.1 | 0.6
O=C(NCCc1ccncc1)[C@@H]1N[C@@H]2c3ccc(/C=C/c4ccccc4)c(=O)n3C[C@@H]2[C@H]1CO | -1.1[16.7 µM] | / | 0.6 | 0.0 | 0.3
CC(C)(C)c1nnc2sc(SCC(=O)c3ccc(Cl)cc3)nn2c1=O | / | / | -4.7 | / | /
Cc1ccc(-c2noc(CSc3nnc(-c4ccncc4)n3-c3ccc(C)cc3)n2)cc1 | 47.8 | / | / | / | /
O=C(Cc1ccccc1)N1CCN(C(=O)c2ccc([N+](=O)[O-])cc2)CC1 | 18.6 | 2.9 | 0.7 | 45.2* | /
CC[n+]1ccc(/C=C/c2ccc(N(C)C)cc2)c2ccccc21 | 22.8 | -6.9 | 42.6 | 41.4 | 114.6*
C[C@H]1CN([C@@H](C)CO)C(=O)c2cc(NC(=O)Nc3ccc4c(c3)OCO4)ccc2O[C@H]1CN(C)S(=O)(=O)c1cccs1 | 57.2*[16.7 µM] | -0.3 | -5.0 | 0.2 | 0.0
C[C@@H]1CN([C@@H](C)CO)C(=O)c2cc(NC(=O)Nc3ccc4c(c3)OCO4)ccc2O[C@H]1CN(C)C | / | -1.3 | -0.4 | -0.2 | 44.9*
Cc1cccc(NC(=O)c2cc3n(n2)C(C(F)(F)F)CC(c2ccc4c(c2)OCO4)N3)c1 (configuration not stated) | 106.2* | / | / | / | /
O=C(Nc1ccc(Cl)c(Cl)c1)Nc1ccc(N2CCCC2)c(S(=O)(=O)Nc2ccccc2Cl)c1 | 81.0* | / | / | / | /
COc1cccc(N2CC(=O)N(c3cccc(OC)c3)CC2=O)c1 | -11.9 | -0.7 | -1.5 | 43.5* | 0.4
Cc1cccc(N2C(=O)N3[C@H](c4ccc(F)cc4)[C@@H]4C(=O)N(C5CCCCC5)C(=O)[C@@H]4[C@]3(Cc3ccc(Cl)cc3)C2=O)c1 | 91.1* | 2.5 | -7.1 | -0.4 | 0.0
C[C@@H]1CN([C@@H](C)CO)C(=O)c2cc(NS(=O)(=O)c3cccs3)ccc2O[C@@H]1CN(C)C(=O)Nc1ccc2c(c1)OCO2 | / | 0.7 | 14.2 | -0.2 | 36.0*
O=C(c1ccccc1F)N1CC(=O)N2[C@H](CO)[C@H](c3ccc(C#Cc4ccccc4)cc3)[C@H]2C1 | / | 4.1 | -6.0 | / | 0.2
CCOC(=O)C1=CC[C@@H](c2cccc(Br)c2)N(S(=O)(=O)c2ccc(F)cc2)[C@H]1c1cccc(Cl)c1 | 60.4* | 0.5 | 1.3 | 41.0 | 0.7
O=C(NCCNS(=O)(=O)c1ccc(Cl)cc1)c1cc(OCC(F)(F)F)ccc1OCC(F)(F)F | 124.6* | / | / | / | /
CC(C)CC#Cc1ccc2c(c1)O[C@@H](CN(C)C(=O)C1CCCCC1)[C@H](C)CN([C@@H](C)CO)S2(=O)=O | 57.1*[16.7 µM] | 1.8 | -16.2 | -0.5 | -1.0
CC(C)c1c(C(=O)N/N=C/c2ccc3c(c2)OCO3)nnn1-c1nonc1N | -2.6 | -1.3 | 13.5 | 0.5 | 3.3
CCCCCc1ccc(-c2nnc(N)s2)cc1 | 9.2 | -5.7 | 3.8 | 43.2* | -0.1
CCCCNC(=O)CSc1nc2ccc(C)cc2[nH]1 | 3.0 | 16.6* | 11.4 | 0.5 | 18.9
Cc1ccc(S(=O)(=O)N(Cc2cc3ccc(C)cc3[nH]c2=O)c2ccccc2)cc1 | -19.1 | 0.1 | -3.0 | 0.2 | /
C[C@H](CO)N1C[C@H](C)[C@@H](CN(C)Cc2ccccc2)OCCCC[C@H](C)Oc2ccc(NC(=O)Nc3cccc4ccccc34)cc2C1=O | 5.5[16.7 µM] | 0.1 | -1.2 | -0.5 | /
SMILES | HIV Env fusion | CFTR F508del cor | S100A4 inh HTS | FGF22 binding | E-sel inducer
C[C@H](CO)N1C[C@H](C)[C@@H](CN(C)S(=O)(=O)c2cccc(F)c2)OCc2ccccc2-c2ccccc2C1=O | 23.4[16.7 µM] | -3.1 | / | / | -0.3
Cc1ccc(S(=O)(=O)Nc2ccc3c(c2)C(=O)N([C@H](C)CO)C[C@H](C)[C@H](CN(C)Cc2ccncc2)OCCCC[C@H](C)O3)cc1 | -6.1[16.7 µM] | -1.0 | 5.8 | -0.1 | /
COc1ccccc1S(=O)(=O)N[C@H]1CC[C@H](CC(=O)NCc2cc(F)cc(F)c2)O[C@@H]1CO | / | -0.2 | 1.2 | / | 0.2
C[C@@H]1CN([C@H](C)CO)C(=O)c2cc(NS(=O)(=O)c3ccc(Cl)cc3)ccc2O[C@H]1CN(C)Cc1ccncc1 | 5.4[16.7 µM] | 1.2 | 25.4 | 0.1 | -9.7
O=C(Nc1ccc2c(c1)OCCO2)c1oc2ccccc2c1NC(=O)C1CC1 | 14.0 | -1.1 | 1.6 | 43.3* | /
O=C(C[C@@H]1C[C@H]2c3cc(NC(=O)NC4CCCC4)ccc3O[C@H]2[C@H](CO)O1)NCCc1ccccc1 | 37.1[16.7 µM] | -1.4 | 111.1* | -0.5 | -0.1
CCOc1ccc(OCc2cccc(C(=O)N3CCOCC3)c2)cc1 | 83.5* | / | / | / | /
COc1cc(/C=C2/SC(=Nc3ccc(O)cc3)NC2=O)cc(OC)c1O | -59.5 | 14.6* | 1.4 | 42.0 | -0.4
O=C(COC(=O)c1nc(Cl)ccc1Cl)c1ccc(Cl)s1 | -23.5 | 0.7 | -0.7 | 43.7* | /
CN(Cc1cnc2nc(N)nc(N)c2n1)c1ccc(C(=O)NC(CCC(=O)O)C(=O)O)c2ccccc12 (configuration not stated) | 64.3* | 11.5* | 10.3 | -0.5 | -0.1
COc1cccc(-c2cc3nc(-c4ccccc4)cc(=O)n3[nH]2)c1 | -73.2 | 11.6* | -0.6 | -0.3 | -0.1
CN(C)CCNC(C(=O)Nc1cc(Cl)cc(Cl)c1)c1ccccc1 (configuration not stated) | -4.2 | 3.1 | -3.8 | 43.1* | /
C=CCn1c(SCC(=O)Nc2cc(C)on2)nnc1C1COc2ccccc2O1 (configuration not stated) | -0.7 | -1.0 | 1.6 | 0.4 | -0.1
Cc1noc(C)c1S(=O)(=O)N(C)C[C@@H]1Oc2ccc(NC(=O)Cc3ccccc3)cc2CC(=O)N([C@H](C)CO)C[C@@H]1C | 64.9*[16.7 µM] | -6.1 | / | -0.1 | -2.1
CN(C)S(=O)(=O)c1cccc(C(=O)Nc2ccc(S(=O)(=O)N3CCCC3)cc2)c1 | 7.2 | -0.5 | 5.8 | 44.1* | 3.1
C[C@@H]1CN([C@H](C)CO)C(=O)c2cc(C3=CCCC3)cnc2O[C@H]1CN(C)Cc1ccccn1 | 8.8[16.7 µM] | 0.2 | -1.0 | -0.1 | -0.2
C[C@H]1CCCCO[C@H](CN(C)Cc2ccc(C(F)(F)F)cc2)[C@@H](C)CN([C@@H](C)CO)C(=O)c2cc(NC(=O)c3ccccc3)ccc2O1 | 59.4*[16.7 µM] | 0.8 | 0.4 | -0.2 | -0.1
CCCCOC(=O)C1CN(c2ccccc2)N=C1C(C)=O (configuration not stated) | 9.4 | -0.1 | 1.5 | 43.2* | -0.7
O=C(c1ccccc1NS(=O)(=O)c1ccc(F)cc1)N1CCCCC1 | -86.0 | 0.9 | 6.6 | -0.5 | 0.7

Assay outcomes: PubChem BioAssay, Broad Institute
